The source made the active and inactive calls. The calls are words filed in the database; no cut-off is given here.

The values below come from ChEMBL document CHEMBL1122637, “Synthesis and antiallergy activity of 10-oxo-10H-pyrido[1,2-a]thieno[3,2-d]pyrimidines and 10-oxo-10H-pyrido[1,2-a]thieno[3,4-d]pyrimidines” (1984).

The subject of the first test is Rattus norvegicus. Nature of the test: Compound was tested for antiallergic activity in the rat passive cutaneous anaphylaxis (PCA) model after intraperitoneal administration at a dose 10 mg/kg. In kind it is functional. As to conditions: ip. In outline: (§1)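 Rats passively sensitized by intradermal injection of antiserum dilutions at several back sites, 48 h before iv challenge with 1 mg ovalbumin in 1 mL saline with 0.25% Evans blue. Drug given ip as a suspension in 1% gum tragacanth/saline 10-15 min before challenge. Wheal diameter read 30 min later. Five rats per group. % inhibition taken against control minus extrapolated base value at the highest antiserum concentration. Student's t test.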
In general, inhibition in vivo refers to the share of the control response that was lost under treatment. A higher inhibition in vivo goes with strong suppression. In the case of `O=C(O)c1cc(=O)c2c(OCC(O)COc3cccc4oc(C(=O)O)cc(=O)c34)cccc2o1` [CROMOLYN SODIUM], the inhibition in vivo at 10 mg/kg was 89%.

The subject of the next test is Rattus norvegicus. Nature of the test: Antiallergic activity in the rat passive cutaneous anaphylaxis (PCA) model after intraperitoneal administration at a dose 5 mg/kg. In kind it is functional. As to conditions: ip. In outline: as §1
`O=c1c2c(nc3ccc(-c4nnn[nH]4)cn13)CSC2` gave an inhibition in vivo at 5 mg/kg of 100%.
As for `Cc1cc2nc3ccc(C(=O)O)cn3c(=O)c2s1`, the inhibition in vivo at 5 mg/kg was found to be 61%.
On the same count and under the same terms, under `Cc1cc2nc3ccc(C(=O)Nc4nn[nH]n4)cn3c(=O)c2s1` stands 21%; under `O=C(Nc1nn[nH]n1)c1ccc2nc3ccsc3c(=O)n2c1`, 100%; under `O=C(Nc1nn[nH]n1)c1ccc2nc3cscc3c(=O)n2c1`, 49%.
`Cc1cc2c(=O)n3cc(C(=O)Nc4nn[nH]n4)ccc3nc2s1` registered an inhibition in vivo at 5 mg/kg of 25%.
The compound `O=C(Nc1nn[nH]n1)c1ccc2nc3c(c(=O)n2c1)CSC3` had an inhibition in vivo at 5 mg/kg of 33%.
Same read-out and setting: the value for `O=C(O)c1ccc2nc3ccsc3c(=O)n2c1` was 28%; that for `Cc1cc2c(=O)n3cc(-c4nnn[nH]4)ccc3nc2s1` was 100%.
`Cc1sc(C)c2c(=O)n3cc(C(=O)O)ccc3nc12`: 5 mg/kg produced 70% inhibition in vivo.
The compound `O=c1c2cscc2nc2ccc(-c3nnn[nH]3)cn12` yielded an inhibition in vivo at 5 mg/kg of 100%.
With `Cc1sc(C)c2c(=O)n3cc(-c4nnn[nH]4)ccc3nc12`, the inhibition in vivo at 5 mg/kg was 47%.
Still for that read-out and setting: the value for `Cc1cc2nc3ccc(-c4nnn[nH]4)cn3c(=O)c2s1` was 51%; that for `O=c1c2sccc2nc2ccc(-c3nnn[nH]3)cn12` was 70%.
The compound `O=C(O)c1ccc2nc3c(c(=O)n2c1)SCC3` gave an inhibition in vivo at 5 mg/kg of 46%.
In the case of `Cc1sc(C)c2c(=O)n3cc(C(=O)Nc4nn[nH]n4)ccc3nc12`, the inhibition in vivo at 5 mg/kg amounted to 50%.
`O=C(O)c1ccc2nc3cscc3c(=O)n2c1`: 5 mg/kg produced 41% inhibition in vivo.
`Cc1cc2c(=O)n3cc(C(=O)O)ccc3nc2s1` gave an inhibition in vivo at 5 mg/kg of 100%.

The next test deals with Rattus norvegicus. Nature of the test: Compound was tested for antiallergic activity in the rat passive cutaneous anaphylaxis (PCA) model after intraperitoneal administration at a dose 5 mg/kg; I denotes Inactive at 30 mg/kg. In kind it is functional, organism-based. The note with it: in the assay text read “Inactive at 5 mg/kg” for “Inactive at 30 mg/kg”. In outline: as §1
Take `O=C(O)c1ccc2nc3c(c(=O)n2c1)CSC3`: the inhibition result is “inactive”.
Turning to `O=c1c2c(nc3ccc(-c4nnn[nH]4)cn13)CCS2`, the inhibition entry was “inactive”.
